Test results published in ChEMBL document CHEMBL1136094, “Novel, potent and selective cyclin D1/CDK4 inhibitors: indolo[6,7-a]pyrrolo[3,4-c]carbazoles” (Bioorg Med Chem Lett, 2003).
In brackets after ≈: the same amount, converted by molar mass.

Key:
[1] = target: Tyrosine-protein kinase Blk (Homo sapiens) (UniProt P51451); experiment: Inhibition of B lymphoid tyrosine kinase at 100 nM; set-up: scale not given: the % may be the effect or the level left
How it was run: (§1)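 Panel profiling of isolated kinases with inhibitor at 100 nM and 500 nM. […] Remaining kinase activity is expressed as % of control and is the mean of duplicate assays.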

[2] = target: Tyrosine-protein kinase Lyn (Homo sapiens) (UniProt P07948); experiment: Inhibition of Protein tyrosine kinase Lyn at 100 nM; set-up: scale not given: the % may be the effect or the level left
[3] = target: Mitogen-activated protein kinase 1 (Homo sapiens) (UniProt P28482); experiment: Inhibition of Mitogen-activated protein kinase 2 at 100 nM; set-up: scale not given: the % may be the effect or the level left; how it was run: as §1
Sequence of Mitogen-activated protein kinase 1 (Homo sapiens) (P28482 whole entry): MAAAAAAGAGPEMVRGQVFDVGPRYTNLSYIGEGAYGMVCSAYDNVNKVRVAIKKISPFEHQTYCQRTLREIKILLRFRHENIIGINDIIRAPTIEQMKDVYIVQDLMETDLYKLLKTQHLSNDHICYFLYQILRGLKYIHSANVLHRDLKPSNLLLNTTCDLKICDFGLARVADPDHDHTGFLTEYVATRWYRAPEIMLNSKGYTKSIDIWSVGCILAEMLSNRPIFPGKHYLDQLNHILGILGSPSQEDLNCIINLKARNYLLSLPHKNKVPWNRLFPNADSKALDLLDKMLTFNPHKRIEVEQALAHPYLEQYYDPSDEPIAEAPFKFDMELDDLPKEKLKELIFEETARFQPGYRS

[4] = target: Dual specificity mitogen-activated protein kinase kinase 7 (Homo sapiens) (UniProt O14733); experiment: Inhibition of MKK7-beta kinase at 500 nM; set-up: scale not given: the % may be the effect or the level left; how it was run: as §1
Sequence of Dual specificity mitogen-activated protein kinase kinase 7 (Homo sapiens) (O14733 whole entry): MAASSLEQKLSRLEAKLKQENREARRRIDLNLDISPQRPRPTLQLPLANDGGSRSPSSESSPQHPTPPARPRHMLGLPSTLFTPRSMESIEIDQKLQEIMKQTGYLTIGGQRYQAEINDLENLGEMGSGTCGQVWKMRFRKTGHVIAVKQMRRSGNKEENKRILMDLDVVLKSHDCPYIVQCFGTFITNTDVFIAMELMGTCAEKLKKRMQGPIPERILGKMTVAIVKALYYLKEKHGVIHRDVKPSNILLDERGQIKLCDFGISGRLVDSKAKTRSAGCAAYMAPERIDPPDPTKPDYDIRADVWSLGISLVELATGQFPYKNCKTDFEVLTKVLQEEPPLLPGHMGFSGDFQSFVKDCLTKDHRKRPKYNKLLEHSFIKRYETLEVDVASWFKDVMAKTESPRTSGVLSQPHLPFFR

[5] = Aqueous solubility (in situ) in D5W after 1 week was determined; type: physicochemical; settings: D5W
[6] = target: Protein kinase C beta type (Homo sapiens) (UniProt P05771); experiment: Inhibition of Protein kinase C beta 2 at 500 nM; set-up: scale not given: the % may be the effect or the level left; how it was run: as §1
Sequence of Protein kinase C beta type (Homo sapiens) (P05771 2-671 limits assumed): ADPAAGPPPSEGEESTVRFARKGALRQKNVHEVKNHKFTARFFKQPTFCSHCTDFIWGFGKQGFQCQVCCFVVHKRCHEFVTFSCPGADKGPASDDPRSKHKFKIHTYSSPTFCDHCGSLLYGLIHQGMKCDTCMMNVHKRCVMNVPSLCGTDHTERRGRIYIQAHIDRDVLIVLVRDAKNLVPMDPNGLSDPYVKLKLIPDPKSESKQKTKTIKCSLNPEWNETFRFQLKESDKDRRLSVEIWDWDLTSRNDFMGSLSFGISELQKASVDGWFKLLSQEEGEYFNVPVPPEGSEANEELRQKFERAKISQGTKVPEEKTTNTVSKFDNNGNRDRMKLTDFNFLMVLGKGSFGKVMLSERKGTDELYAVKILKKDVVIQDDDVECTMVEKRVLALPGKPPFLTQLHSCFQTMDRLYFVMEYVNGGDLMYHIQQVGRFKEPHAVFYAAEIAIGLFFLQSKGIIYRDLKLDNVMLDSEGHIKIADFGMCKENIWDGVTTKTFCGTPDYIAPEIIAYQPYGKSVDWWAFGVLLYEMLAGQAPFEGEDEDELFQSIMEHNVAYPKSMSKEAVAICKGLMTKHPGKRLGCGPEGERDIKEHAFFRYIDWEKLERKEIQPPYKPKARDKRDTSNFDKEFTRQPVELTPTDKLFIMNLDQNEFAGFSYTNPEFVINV

[7] = target: Protein kinase C gamma type (Homo sapiens) (UniProt P05129); experiment: Inhibition of Protein kinase C gamma at 500 nM; set-up: scale not given: the % may be the effect or the level left
How it was run: (§2)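 Panel of 39 kinases, each tested at 100 and 500 nM inhibitor. […] Activity is expressed as % of control and is the mean of duplicate assays.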

[8] = target: Tyrosine-protein kinase Lck (Homo sapiens) (UniProt P06239); experiment: Inhibition of p56 Lck tyrosine kinase at 100 nM; set-up: scale not given: the % may be the effect or the level left; how it was run: as §2
[9] = target: Dual specificity mitogen-activated protein kinase kinase 7 (Homo sapiens) (UniProt O14733); experiment: Inhibition of MKK7-beta kinase at 100 nM; set-up: scale not given: the % may be the effect or the level left; how it was run: as §1
[10] = target: Cyclin-dependent kinase 4 (Homo sapiens) (UniProt P11802); experiment: Inhibition of Rb phosphorylation at the CDK4 specific Ser780 residue (3 fold increase over control) after 24 hr incubation in HCT116 cells; type: functional, cell-based; settings: HCT-116, concentration not given here
Sequence of Cyclin-dependent kinase 4 (Homo sapiens) (P11802 whole entry): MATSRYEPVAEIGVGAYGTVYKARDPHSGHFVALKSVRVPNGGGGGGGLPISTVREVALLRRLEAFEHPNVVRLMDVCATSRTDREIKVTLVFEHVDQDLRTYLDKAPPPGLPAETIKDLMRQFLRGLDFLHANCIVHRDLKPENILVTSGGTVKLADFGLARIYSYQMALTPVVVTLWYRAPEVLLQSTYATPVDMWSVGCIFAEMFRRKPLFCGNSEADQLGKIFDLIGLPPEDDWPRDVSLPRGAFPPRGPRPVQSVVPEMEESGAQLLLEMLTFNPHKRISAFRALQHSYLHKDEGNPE

[11] = target: Inhibitor of nuclear factor kappa-B kinase subunit beta (Homo sapiens) (UniProt O14920); experiment: Inhibition of I-kappa-B-kinase beta at 100 nM; set-up: scale not given: the % may be the effect or the level left; how it was run: as §1
[12] = target: Dual specificity mitogen-activated protein kinase kinase 4 (Homo sapiens) (UniProt P45985); experiment: Inhibition of mitogen-activated protein kinase kinase 4 at 100 nM; set-up: scale not given: the % may be the effect or the level left; how it was run: as §2
[13] = target: Protein kinase C beta type (Homo sapiens) (UniProt P05771); experiment: Inhibition of Protein kinase C beta 2 at 100 nM; set-up: scale not given: the % may be the effect or the level left; how it was run: as §1
[14] = target: Cyclin-dependent kinase 5/CDK5 activator 1 (Homo sapiens) (UniProt Q00535+Q15078); experiment: Inhibition of Cyclin-dependent kinase 5-p35nck5a at 100 nM; type: protein-complex assay; set-up: scale not given: the % may be the effect or the level left; how it was run: as §1
[15] = target: Cyclin-dependent kinase 4 (Homo sapiens) (UniProt P11802); experiment: Inhibition of Rb phosphorylation at the CDK4 specific Ser780 residue (1 fold increase over control) after 24 hr incubation in HCT116 cells; type: functional, cell-based; settings: HCT-116, concentration not given here
[16] = target: Protein kinase C gamma type (Homo sapiens) (UniProt P05129); experiment: Inhibition of Protein kinase C gamma at 100 nM; set-up: scale not given: the % may be the effect or the level left; how it was run: as §1
[17] = target: MAP kinase-activated protein kinase 2 (Homo sapiens) (UniProt P49137); experiment: Inhibition of mitogen-activated protein kinase-activated protein kinase 2 at 100 nM; set-up: scale not given: the % may be the effect or the level left; how it was run: as §2
Sequence of MAP kinase-activated protein kinase 2 (Homo sapiens) (P49137 whole entry, looked up): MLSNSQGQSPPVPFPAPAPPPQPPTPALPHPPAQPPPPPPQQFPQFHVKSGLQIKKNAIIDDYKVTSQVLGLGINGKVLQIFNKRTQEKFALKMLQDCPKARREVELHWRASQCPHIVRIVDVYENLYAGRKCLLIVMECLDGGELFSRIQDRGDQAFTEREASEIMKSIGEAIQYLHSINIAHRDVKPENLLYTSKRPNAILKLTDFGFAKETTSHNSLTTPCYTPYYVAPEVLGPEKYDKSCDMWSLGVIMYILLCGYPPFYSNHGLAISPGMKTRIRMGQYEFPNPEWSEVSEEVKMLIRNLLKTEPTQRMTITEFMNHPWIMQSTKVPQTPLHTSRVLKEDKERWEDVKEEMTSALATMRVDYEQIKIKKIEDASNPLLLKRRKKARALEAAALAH

[18] = target: Tyrosine-protein kinase CSK (Homo sapiens) (UniProt P41240); experiment: Inhibition of Tyrosine-protein kinase CSK at 500 nM; set-up: scale not given: the % may be the effect or the level left; how it was run: as §2
Sequence of Tyrosine-protein kinase CSK (Homo sapiens) (P41240 2-450 limits assumed): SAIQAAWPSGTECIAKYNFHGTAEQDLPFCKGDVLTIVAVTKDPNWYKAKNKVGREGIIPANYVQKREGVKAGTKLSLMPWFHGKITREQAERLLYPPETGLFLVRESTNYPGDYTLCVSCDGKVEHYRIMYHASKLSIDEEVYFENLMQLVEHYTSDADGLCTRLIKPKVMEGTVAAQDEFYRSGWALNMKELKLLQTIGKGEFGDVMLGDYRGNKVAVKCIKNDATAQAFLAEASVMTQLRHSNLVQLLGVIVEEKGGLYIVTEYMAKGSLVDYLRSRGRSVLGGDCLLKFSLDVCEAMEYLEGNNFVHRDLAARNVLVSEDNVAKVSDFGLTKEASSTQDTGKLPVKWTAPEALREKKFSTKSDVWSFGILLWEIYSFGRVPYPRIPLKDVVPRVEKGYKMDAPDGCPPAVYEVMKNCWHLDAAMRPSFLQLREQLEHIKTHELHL

[19] = target: Dual specificity mitogen-activated protein kinase kinase 6 (Homo sapiens) (UniProt P52564); experiment: Inhibition of mitogen-activated protein kinase kinase 6 at 100 nM; set-up: scale not given: the % may be the effect or the level left; how it was run: as §2
[20] = target: Mitogen-activated protein kinase 10 (Homo sapiens) (UniProt P53779); experiment: Inhibition of c-Jun N-terminal kinase 3 at 100 nM; set-up: scale not given: the % may be the effect or the level left; how it was run: as §2
Sequence of Mitogen-activated protein kinase 10 (Homo sapiens) (P53779 whole entry): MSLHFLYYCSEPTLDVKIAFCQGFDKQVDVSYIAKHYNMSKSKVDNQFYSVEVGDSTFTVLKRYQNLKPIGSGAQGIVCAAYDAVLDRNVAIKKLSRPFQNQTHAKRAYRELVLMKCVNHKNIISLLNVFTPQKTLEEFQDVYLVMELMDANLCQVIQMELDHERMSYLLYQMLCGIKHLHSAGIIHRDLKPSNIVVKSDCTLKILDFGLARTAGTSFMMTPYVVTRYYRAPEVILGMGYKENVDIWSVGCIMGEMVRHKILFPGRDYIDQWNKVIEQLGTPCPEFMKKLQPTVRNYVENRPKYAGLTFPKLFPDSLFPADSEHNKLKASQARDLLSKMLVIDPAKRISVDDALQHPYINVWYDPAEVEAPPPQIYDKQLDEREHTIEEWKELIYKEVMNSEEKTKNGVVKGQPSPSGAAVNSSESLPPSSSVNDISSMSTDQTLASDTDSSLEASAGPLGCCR

[21] = target: Protein kinase C theta type (Homo sapiens) (UniProt Q04759); experiment: Inhibition of Protein kinase C theta at 500 nM; set-up: scale not given: the % may be the effect or the level left; how it was run: as §2
[22] = target: RAC-alpha serine/threonine-protein kinase (Homo sapiens, UniProt P31749); experiment: Inhibition of Protein kinase B, Akt-1
[23] = target: Serine/threonine-protein kinase Sgk1 (Homo sapiens) (UniProt O00141); experiment: Inhibition of Serum/glucocorticoid regulated kinase at 500 nM; set-up: scale not given: the % may be the effect or the level left; how it was run: as §2
Sequence of Serine/threonine-protein kinase Sgk1 (Homo sapiens) (O00141 whole entry): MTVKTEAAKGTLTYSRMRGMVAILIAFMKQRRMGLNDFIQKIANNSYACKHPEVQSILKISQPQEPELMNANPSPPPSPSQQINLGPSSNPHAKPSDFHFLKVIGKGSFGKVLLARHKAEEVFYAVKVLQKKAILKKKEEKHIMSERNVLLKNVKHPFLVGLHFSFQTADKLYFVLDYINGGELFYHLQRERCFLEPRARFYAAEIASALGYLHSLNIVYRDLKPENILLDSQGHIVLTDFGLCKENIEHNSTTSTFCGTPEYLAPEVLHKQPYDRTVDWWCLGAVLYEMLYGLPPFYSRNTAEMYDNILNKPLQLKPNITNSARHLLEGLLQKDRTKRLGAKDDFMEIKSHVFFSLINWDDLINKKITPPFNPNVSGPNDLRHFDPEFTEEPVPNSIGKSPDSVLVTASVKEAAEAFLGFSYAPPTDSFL

[24] = target: T1, Cyclin-dependent kinase 4/cyclin D1 (Homo sapiens, UniProt P11802); experiment: Inhibitory activity against Cyclin D1-cyclin-dependent kinase 4 in enzymatic assay by measuring phosphorylation of Rb21; type: protein-complex assay
T1 sequence (P11802 whole entry): as the sequence (P11802 whole entry) above
T1 sequence (P24385 whole entry, further chain): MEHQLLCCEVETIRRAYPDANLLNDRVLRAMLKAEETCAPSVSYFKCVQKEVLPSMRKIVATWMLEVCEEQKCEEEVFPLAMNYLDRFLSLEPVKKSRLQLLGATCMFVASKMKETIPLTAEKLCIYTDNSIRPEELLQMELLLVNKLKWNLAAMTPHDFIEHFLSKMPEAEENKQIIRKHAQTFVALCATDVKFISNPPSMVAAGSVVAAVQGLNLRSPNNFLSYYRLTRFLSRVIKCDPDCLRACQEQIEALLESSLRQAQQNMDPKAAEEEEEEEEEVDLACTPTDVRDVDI

[25] = target: Serine/threonine-protein kinase Chk1 (Homo sapiens) (UniProt O14757); experiment: Inhibition of Serine/threonine-protein kinase Chk1 at 100 nM; set-up: scale not given: the % may be the effect or the level left; how it was run: as §2
[26] = target: Tyrosine-protein kinase CSK (Homo sapiens) (UniProt P41240); experiment: Inhibition of Tyrosine-protein kinase CSK at 100 nM; set-up: scale not given: the % may be the effect or the level left; how it was run: as §2
[27] = target: Dual specificity mitogen-activated protein kinase kinase 1 (Homo sapiens) (UniProt Q02750); experiment: Inhibition of Mitogen activated protein kinase kinase kinase 1 at 500 nM; set-up: scale not given: the % may be the effect or the level left
[28] = target: Calcium/calmodulin-dependent protein kinase type IV (Homo sapiens) (UniProt Q16566); experiment: Inhibition of Calcium/calmodulin-dependent protein kinase type IV at 100 nM; set-up: scale not given: the % may be the effect or the level left; how it was run: as §1
[29] = target: Serine/threonine-protein kinase Sgk1 (Homo sapiens) (UniProt O00141); experiment: Inhibition of Serum/glucocorticoid regulated kinase at 100 nM; set-up: scale not given: the % may be the effect or the level left; how it was run: as §2
[30] = target: Mitogen-activated protein kinase 1 (Homo sapiens) (UniProt P28482); experiment: Inhibition of Mitogen-activated protein kinase 2 at 500 nM; set-up: scale not given: the % may be the effect or the level left; how it was run: as §1
[31] = target: Ribosomal protein S6 kinase alpha-5 (Homo sapiens) (UniProt O75582); experiment: Inhibition of MSK-1 kinase at 100 nM; set-up: scale not given: the % may be the effect or the level left; how it was run: as §1
[32] = target: Tyrosine-protein kinase Fyn (Homo sapiens) (UniProt P06241); experiment: Inhibition of Fyn protein kinase at 500 nM; set-up: scale not given: the % may be the effect or the level left; how it was run: as §1
[33] = target: Mitogen-activated protein kinase 10 (Homo sapiens) (UniProt P53779); experiment: Inhibition of c-Jun N-terminal kinase 3 at 500 nM; set-up: scale not given: the % may be the effect or the level left; how it was run: as §2
[34] = target: T1, Cyclin-dependent kinase 4/cyclin D1; experiment: Inhibitory activity against Cyclin D1-cyclin-dependent kinase 4 in enzymatic assay by measuring phosphorylation of RbING; type: protein-complex assay
[35] = target: Cyclin-dependent kinase 2/cyclin A (Homo sapiens) (UniProt P24941+P20248+P78396); experiment: Inhibition of Cyclin A-cyclin-dependent kinase 2 at 500 nM; type: protein-complex assay; set-up: scale not given: the % may be the effect or the level left; how it was run: as §1
[36] = target: Tyrosine-protein kinase SYK (Homo sapiens) (UniProt P43405); experiment: Inhibition of Syk protein tyrosine kinase at 500 nM; set-up: scale not given: the % may be the effect or the level left; how it was run: as §2
[37] = target: MAP kinase-activated protein kinase 2 (Homo sapiens) (UniProt P49137); experiment: Inhibition of mitogen-activated protein kinase-activated protein kinase 2 at 500 nM; set-up: scale not given: the % may be the effect or the level left; how it was run: as §2
[38] = target: Cyclin-dependent kinase 2/cyclin E (Homo sapiens, UniProt P24941); experiment: Inhibitory activity against Cyclin E-cyclin-dependent kinase 2 in enzymatic assay by measuring phosphorylation of RbING; type: protein-complex assay
[39] = target: CDK3/cyclin E (Homo sapiens) (UniProt P24864+O96020+Q00526); experiment: Inhibition of Cyclin E-cyclin-dependent kinase 3 at 500 nM; type: protein-complex assay; set-up: scale not given: the % may be the effect or the level left; how it was run: as §1
[40] = target: Tyrosine-protein kinase ZAP-70 (Homo sapiens) (UniProt P43403); experiment: Inhibition of Zeta-chain (TCR) associated protein kinase 70 kDa (ZAP70) at 100 nM; set-up: scale not given: the % may be the effect or the level left; how it was run: as §2
[41] = target: Rho-associated protein kinase 2 (Homo sapiens) (UniProt O75116); experiment: Inhibition of Protein kinase ROCK2 at 100 nM; set-up: scale not given: the % may be the effect or the level left; how it was run: as §2
[42] = target: RAF proto-oncogene serine/threonine-protein kinase (Homo sapiens) (UniProt P04049); experiment: Inhibition of RAF proto-oncogene serine/threonine-protein kinase at 100 nM; set-up: scale not given: the % may be the effect or the level left; how it was run: as §2
[43] = target: MAP kinase-activated protein kinase 5 (Homo sapiens) (UniProt Q8IW41); experiment: Inhibition of Protein kinase PRAK at 500 nM; set-up: scale not given: the % may be the effect or the level left; how it was run: as §2

## Cn1ccc2ccc3c4[nH]c5c(CCCN[C@H]6CC[C@H](O)CC6)cccc5c4c4c(c3c21)C(=O)NC4=O
[1]
  Control: 74%
[2]
  Control: 78%
[3]
  Control: 103%
[4]
  Control: 70%
[5]
  solubility at 168 h: 8900 µg/mL (≈ 18 mM)
[6]
  Control: 59%
[7]
  Control: 84%
[8]
  Control: 98%
[9]
  Control: 86%
[10]
  inhibition: 83%
[11]
  Control: 120%
[12]
  Control: 91%
[13]
  Control: 96%
[14]
  Control: 94%
[15]
  inhibition: 45%
[16]
  Control: 105%
[17]
  Control: 94%
[18]
  Control: 116%
[19]
  Control: 100%
[20]
  Control: 105%
[21]
  Control: 58%
[22]
  IC50: 5480 nM
[23]
  Control: 84%
[24]
  IC50: 19 nM
[25]
  Control: 86%
[26]
  Control: 104%
[27]
  Control: 87%
[28]
  Control: 108%
[29]
  Control: 94%
[30]
  Control: 90%
[31]
  Control: 92%
[32]
  Control: 74%
[33]
  Control: 97%
[34]
  IC50: 49 nM
[35]
  Control: 42%
[36]
  Control: 68%
[37]
  Control: 104%
[38]
  IC50: 1030 nM
[39]
  Control: 63%
[40]
  Control: 134%
[41]
  Control: 90%
[42]
  Control: 112%
[43]
  Control: 50%
